{"source": "paper PMC11605122", "about": "(Nature Communications, 2024)", "key": {"[1]": {"test": "peptide concentration in plasma", "format": "in vivo, mouse", "conditions": "DIO mice, 24 h post-injection, 50 nmol/kg s.c., n = 6; cAMP bioassay", "summary_of_the_method": "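Plasma activity was read in a cAMP assay on CHO cells expressing human GLP-1R, in HBSS pH 7.4 with 25 mM HEPES, 0.1% BSA and 0.5 mM IBMX. Serial dilutions were run in duplicate for 30 min at RT with HTRF detection. Standards were reference peptide spiked into 0.2% (final) naïve plasma. Sample ratio = sample EC50/reference EC50; concentration = known top concentration/ratio.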"}, "body weight, HFD-fed": {"test": "body weight, HFD-fed", "format": "in vivo, mouse", "conditions": "DIO mice, 1 week"}, "plasma insulin": {"test": "plasma insulin", "format": "in vivo, mouse", "conditions": "DIO mice, Fc-GLP1", "summary_of_the_method": "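Plasma ALT was read with Reflotron strips and plasma TGs by colorimetric assay. Serum FGF21 and plasma adiponectin and insulin were measured by ELISA.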"}, "plasma FFAs": {"test": "plasma FFAs", "format": "in vivo, mouse"}, "blood ketone bodies": {"test": "blood ketone bodies", "format": "in vivo, mouse", "conditions": "DIO mice, Fc-GLP1", "summary_of_the_method": "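DIO mice were fed 60%-fat HFD from 8 weeks of age, for 12 weeks (males) or 24 weeks (females); one male cohort was housed at 30 °C. The test compound was given s.c. every 2 days in 50 mM sodium phosphate/300 mM mannitol pH 6.9. Glucose and ketone bodies were read in tail-vein blood.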"}, "BAT skin temperature": {"test": "BAT skin temperature", "format": "in vivo, mouse", "conditions": "DIO mice, Fc-GLP1"}, "BAT, eWAT, iWAT": {"system": "BAT, eWAT, iWAT", "test": "UCP1 and TH protein", "format": "in vivo, mouse", "conditions": "DIO mice, Fc-GLP1"}, "[2]": {"system": "POMC neurons, arcuate nucleus", "test": "cFos-positive POMC neurons in ARC", "format": "in vivo, mouse", "conditions": "DIO mice, Fc-GLP1, 1 week", "summary_of_the_method": "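Brain slices were blocked 2 h at RT in PBS with 1% BSA and 0.1% Triton X-100. They were incubated overnight at 4 °C with anti-POMC and anti-c-Fos, then with secondary antibodies in 1% BSA/PBS for 2 h at RT, protected from light.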"}, "[3]": {"conditions": "cited from earlier work"}, "GCGR and GLP-1R": {"system": "GCGR and GLP-1R", "conditions": "vs cognate ligands; cited from earlier work"}, "[4]": {"conditions": "cited from earlier work", "remark": "listed apart in the source"}, "GCGR": {"system": "GCGR", "test": "block of glucagon-induced glucose elevation in lean mice", "format": "in vivo, mouse"}, "eWAT explants": {"system": "eWAT explants", "test": "lipolysis", "format": "cell-based, mouse", "conditions": "10 nM glucagon, 4 h"}, "[5]": {"conditions": "cited from earlier work", "remark": "listed apart in the source"}}, "note": "Entries after “also recorded” stand apart in the source; their conditions may differ."}
{"substance": "HGEGTFTSDVSSYLEGQAAKEFIAWLVKGG-linker-Fc [Fc-GLP1, reference compound]", "values": [{"measurement": "peptide plasma level", "setting": "[1]", "result": "105.1 ± 18.33", "unit": "nM"}, {"measurement": "loss of body weight", "setting": "body weight, HFD-fed; Fc-GLP1 50 nmol/kg", "result": "11.0 ± 0.46", "unit": "%"}, {"measurement": "plasma insulin peak", "setting": "plasma insulin", "result": "a lower insulin peak"}, {"measurement": "plasma FFAs", "setting": "plasma FFAs; DIO mice, Fc-GLP1, 6 h", "result": "elevation of FFAs was not observed"}, {"measurement": "ketogenesis", "setting": "blood ketone bodies", "result": "ketogenesis was not elevated"}, {"measurement": "BAT temperature", "setting": "BAT skin temperature", "result": "neither UCP1 nor BAT temperature were increased"}, {"measurement": "UCP1 in BAT", "setting": "BAT, eWAT, iWAT", "result": "neither UCP1 nor BAT temperature were increased"}, {"measurement": "cFos positive POMC neurons", "setting": "[2]", "result": "an increase in cFos positive POMC neurons"}]}
{"substance": "OXM: native peptide oxyntomodulin, activates both GLP-1R and GCGR", "values": [{"measurement": "half-life in circulation", "setting": "[3]", "result": "short half-life in circulation"}, {"measurement": "affinity to GLP-1R and GCGR", "setting": "GCGR and GLP-1R", "result": "reduced affinity compared with their cognate ligands"}]}
{"substance": "cotadutide", "values": [{"measurement": "postprandial glucose, body weight, hepatic fat", "setting": "[4]; obese/overweight individuals, type 2 diabetes", "result": "improved postprandial glucose excursions and reduced body weight and hepatic fat"}, {"measurement": "glycemia, body weight, MASLD", "setting": "[4]; phase 2b trial", "result": "reduced glycemia and body weight and improved metabolic-dysfunction associated steatotic liver disease (MASLD)"}, {"measurement": "liver metabolism, MASH and fibrosis", "setting": "[3]; C57BL/6J or ob/ob mice", "result": "more effective than obeticholic acid in improving liver metabolism and ameliorating MASH and fibrosis"}, {"measurement": "liver inflammation and adipocyte apoptosis", "setting": "[3]", "result": "decreased liver inflammation and apoptosis in adipocytes"}]}
{"substance": "des-His1-[Glu9]-Glucagon (1-29) amide [GCGRant, reference compound]", "values": [{"measurement": "body weight loss", "setting": "body weight, HFD-fed; GCGRant alone (1 mg/kg i.p. daily)", "result": "6.8 ± 0.46", "unit": "%"}, {"measurement": "block of glucagon effect on glucose", "setting": "GCGR", "result": "able to block the effect of glucagon in elevating glucose levels in lean mice"}]}
{"substance": "glucagon: native GCGR ligand", "values": [{"measurement": "circulating FFAs / lipolysis", "setting": "plasma FFAs; lean mice, glucagon (100 nmol/kg), 1 h", "result": "this effect was not detected at 1 h; also recorded: did not increase lipolysis at 1 h"}, {"measurement": "circulating FFAs", "setting": "plasma FFAs; lean mice, glucagon, 6 h post-injection", "result": "an increase of circulating FFAs at 6 h post-injection"}, {"measurement": "lipolysis", "setting": "eWAT explants", "result": "increased lipolysis in eWAT explants"}, {"measurement": "FFA concentration, supraphysiological administration", "setting": "[5]", "result": "increased FFA concentration"}, {"measurement": "plasma FFAs, physiological doses", "setting": "[5]; humans", "result": "did not find elevation in plasma FFAs in humans"}, {"measurement": "lipolysis ex vivo in WAT explants", "setting": "[5]; wild-type or adipocyte-specific GCGR-deficient mice, 1 h", "result": "lack of effect of glucagon in lipolysis ex vivo in WAT explants"}]}
